Source: ChEMBL document CHEMBL4325842, “Design, synthesis, and biological evaluation of novel aminopyrimidinylisoindolines as AXL kinase inhibitors” (Bioorg Med Chem Lett, 2018)

Columns and labels:
A549 = experiment: Antiproliferative activity against human A549 cells after 2 days by spectrophotometric analysis; format: functional; details: A549, 48 h
U-87 MG = experiment: Antiproliferative activity against human U87MG cells after 2 days by spectrophotometric analysis; format: functional, U-87MG ATCC; details: 48 h
OVCAR-3 = experiment: Antiproliferative activity against human OVCAR3 cells after 2 days by spectrophotometric analysis; format: functional; details: OVCAR-3, 48 h
Procedure, shortened: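 Cells from ATCC were kept in RPMI 1640 with 5% FBS. They were exposed to graded concentrations in DMSO/RPMI for 48 h at 37 C under 5% CO2, then fixed with 50% trichloroacetic acid. Cellular protein was read at 540 nm at time zero and at 48 h, with and without compound. TGI (100% growth inhibition) was taken from the concentration-response curve.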

[1] = biological target: Aurora kinase A (Homo sapiens) (UniProt O14965); experiment: Inhibition of human AuroraA at 10 uM using [H-LRRASLG] as substrate by [gamma-33P]-ATP assay relative to control
Procedure, shortened: (§1)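 Commercial kinase panel screen at a single concentration of 10 μM. % inhibition was calculated as 100 minus % activity.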

[2] = biological target: Tyrosine-protein kinase receptor UFO (Homo sapiens) (UniProt P30530); experiment: Inhibition of human AXL at 10 uM using EAIYAAPFAKKK as substrate by [gamma-33P]-ATP assay relative to control; procedure, shortened: as §1
[3] = biological target: Proto-oncogene tyrosine-protein kinase Src (Homo sapiens) (UniProt P12931); experiment: Inhibition of human c-SRC at 10 uM using poly[Glu:Tyr] (4:1) as substrate by [gamma-33P]-ATP assay relative to control
Procedure, shortened: (§2)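 Kinase-panel profiling (50 oncogenic kinases) run by an outside contract service. The test compound was tested at a single concentration of 10 μM. Percent inhibition was calculated as 100 minus % remaining activity.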

[4] = biological target: Cyclin-dependent kinase 1/cyclin B1 (Homo sapiens) (UniProt P06493+P14635); experiment: Inhibition of human CDK1/cyclinB at 10 uM using Histone H1 as substrate by [gamma-33P]-ATP assay relative to control; format: protein-complex assay; procedure, shortened: as §1
[5] = biological target: Serine/threonine-protein kinase Chk1 (Homo sapiens) (UniProt O14757); experiment: Inhibition of human CHK1 at 10 uM using KKKVSRSGLYRSPSMPENLNRPR as substrate by [gamma-33P]-ATP assay relative to control; procedure, shortened: as §1
[6] = biological target: Tyrosine-protein kinase Lck (Homo sapiens) (UniProt P06239); experiment: Inhibition of human LCK at 10 uM using poly[Glu:Tyr] (4:1) as substrate by [gamma-33P]-ATP assay relative to control; procedure, shortened: as §1
[7] = biological target: Tyrosine-protein kinase Lyn (Homo sapiens) (UniProt P07948); experiment: Inhibition of human LYN at 10 uM using poly[Glu:Tyr] (4:1) as substrate by [gamma-33P]-ATP assay relative to control; procedure, shortened: as §1
[8] = biological target: Dual specificity mitogen-activated protein kinase kinase 1 (Homo sapiens) (UniProt Q02750); experiment: Inhibition of human MEK1 at 10 uM using ERK2 (K52R) as substrate by [gamma-33P]-ATP assay relative to control; procedure, shortened: as §1
[9] = biological target: Serine/threonine-protein kinase 26 (Homo sapiens) (UniProt Q9P289); experiment: Inhibition of human MST4 at 10 uM using MBP as substrate by [gamma-33P]-ATP assay relative to control; procedure, shortened: as §1
[10] = biological target: Muscle, skeletal receptor tyrosine-protein kinase (Homo sapiens) (UniProt O15146); experiment: Inhibition of human MUSK at 10 uM using MBP as substrate by [gamma-33P]-ATP assay relative to control; procedure, shortened: as §1
[11] = biological target: Serine/threonine-protein kinase pim-1 (Homo sapiens) (UniProt P11309); experiment: Inhibition of human PIM1 at 10 uM using KKRNRTLTK as substrate by [gamma-33P]-ATP assay relative to control; procedure, shortened: as §2
[12] = biological target: Casein kinase I isoform epsilon (Homo sapiens) (UniProt P49674); experiment: Inhibition of human CK1 epsilon at 10 uM using KRRRAL[pS]VASLPGL as substrate by [gamma-33P]-ATP assay relative to control; procedure, shortened: as §1
[13] = biological target: DNA-dependent protein kinase catalytic subunit (Homo sapiens) (UniProt P78527); experiment: Inhibition of human DNA-PK at 10 uM using EPPLSQEAFADLWKK as substrate by [gamma-33P]-ATP assay relative to control; procedure, shortened: as §1
Focal adhesion kinase 1 = Focal adhesion kinase 1 (Homo sapiens, UniProt Q05397); experiment: Inhibition of human FAK at 10 uM using poly[Glu:Tyr] (4:1) as substrate by [gamma-33P]-ATP assay relative to control; procedure, shortened: as §1
[14] = biological target: Tyrosine-protein kinase Fgr (Homo sapiens) (UniProt P09769); experiment: Inhibition of human FGR at 10 uM using poly[Glu:Tyr] (4:1) as substrate by [gamma-33P]-ATP assay relative to control; procedure, shortened: as §1
[15] = biological target: Tyrosine-protein kinase Fyn (Homo sapiens) (UniProt P06241); experiment: Inhibition of human FYN at 10 uM using poly[Glu:Tyr] (4:1) as substrate by [gamma-33P]-ATP assay relative to control; procedure, shortened: as §1
[16] = biological target: Macrophage-stimulating protein receptor (Homo sapiens) (UniProt Q04912); experiment: Inhibition of human RON at 10 uM using KKSRGDYMTMQIG as substrate by [gamma-33P]-ATP assay relative to control; procedure, shortened: as §2
[17] = biological target: Proto-oncogene tyrosine-protein kinase ROS (Homo sapiens) (UniProt P08922); experiment: Inhibition of human ROS at 10 uM using KKKSPGEYVNIEFG as substrate by [gamma-33P]-ATP assay relative to control; procedure, shortened: as §2
[18] = biological target: Angiopoietin-1 receptor (Homo sapiens) (UniProt Q02763); experiment: Inhibition of human TIE2 at 10 uM using poly[Glu:Tyr] (4:1) as substrate by [gamma-33P]-ATP assay relative to control; procedure, shortened: as §2
[19] = biological target: High affinity nerve growth factor receptor (Homo sapiens) (UniProt P04629); experiment: Inhibition of human TRKA at 10 uM using poly[Glu:Tyr] (4:1) as substrate by [gamma-33P]-ATP assay relative to control; procedure, shortened: as §2
[20] = biological target: Tyrosine-protein kinase Yes (Homo sapiens) (UniProt P07947); experiment: Inhibition of human YES at 10 uM using poly[Glu:Tyr] (4:1) as substrate by [gamma-33P]-ATP assay relative to control; procedure, shortened: as §2
Aurora kinase A = Aurora kinase A (Homo sapiens, UniProt O14965); experiment: Inhibition of human AuroraA using [H-LRRASLG] as substrate by [gamma-33P]-ATP assay
[21] = biological target: Serine/threonine-protein kinase PLK1 (Homo sapiens, UniProt P53350); experiment: Inhibition of human PLK1 using casein as substrate by [gamma-33P]-ATP assay
IMR-32 = experiment: Antiproliferative activity against human IMR32 cells after 2 days by spectrophotometric analysis; format: functional; details: IMR-32, 48 h
NOMO-1 = experiment: Antiproliferative activity against human NOMO1 cells after 2 days by spectrophotometric analysis; format: functional; details: NOMO-1, 48 h
PANC-1 = experiment: Antiproliferative activity against human PANC1 cells after 2 days by spectrophotometric analysis; format: functional; details: PANC-1, 48 h
HT-1080 = experiment: Antiproliferative activity against human HT1080 cells after 2 days by spectrophotometric analysis; format: functional; details: HT-1080, 48 h

Cyclin-dependent kinase 1/cyclin B1 (Homo sapiens), sequence (P06493 whole entry, looked up): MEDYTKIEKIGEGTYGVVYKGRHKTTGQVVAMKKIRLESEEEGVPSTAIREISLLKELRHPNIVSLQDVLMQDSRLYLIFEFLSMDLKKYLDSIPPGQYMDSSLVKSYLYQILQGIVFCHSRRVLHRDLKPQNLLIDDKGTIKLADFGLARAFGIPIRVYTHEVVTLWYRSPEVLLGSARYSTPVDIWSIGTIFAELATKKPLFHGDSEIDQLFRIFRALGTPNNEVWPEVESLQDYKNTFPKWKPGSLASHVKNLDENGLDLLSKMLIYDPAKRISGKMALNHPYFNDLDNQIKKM
Cyclin-dependent kinase 1/cyclin B1 (Homo sapiens), sequence (P14635 whole entry, looked up): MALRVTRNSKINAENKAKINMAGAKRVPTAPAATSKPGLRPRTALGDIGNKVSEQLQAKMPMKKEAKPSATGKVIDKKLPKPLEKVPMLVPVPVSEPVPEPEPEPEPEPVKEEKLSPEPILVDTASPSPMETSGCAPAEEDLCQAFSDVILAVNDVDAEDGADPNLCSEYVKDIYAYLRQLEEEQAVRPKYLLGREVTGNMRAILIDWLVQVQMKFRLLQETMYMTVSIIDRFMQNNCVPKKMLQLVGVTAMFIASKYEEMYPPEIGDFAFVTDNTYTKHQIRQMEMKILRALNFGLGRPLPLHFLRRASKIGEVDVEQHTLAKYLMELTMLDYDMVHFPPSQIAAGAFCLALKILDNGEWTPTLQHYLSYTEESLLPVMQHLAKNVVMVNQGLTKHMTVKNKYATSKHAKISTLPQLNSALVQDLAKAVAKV
Muscle, skeletal receptor tyrosine-protein kinase (Homo sapiens), sequence (O15146 whole entry): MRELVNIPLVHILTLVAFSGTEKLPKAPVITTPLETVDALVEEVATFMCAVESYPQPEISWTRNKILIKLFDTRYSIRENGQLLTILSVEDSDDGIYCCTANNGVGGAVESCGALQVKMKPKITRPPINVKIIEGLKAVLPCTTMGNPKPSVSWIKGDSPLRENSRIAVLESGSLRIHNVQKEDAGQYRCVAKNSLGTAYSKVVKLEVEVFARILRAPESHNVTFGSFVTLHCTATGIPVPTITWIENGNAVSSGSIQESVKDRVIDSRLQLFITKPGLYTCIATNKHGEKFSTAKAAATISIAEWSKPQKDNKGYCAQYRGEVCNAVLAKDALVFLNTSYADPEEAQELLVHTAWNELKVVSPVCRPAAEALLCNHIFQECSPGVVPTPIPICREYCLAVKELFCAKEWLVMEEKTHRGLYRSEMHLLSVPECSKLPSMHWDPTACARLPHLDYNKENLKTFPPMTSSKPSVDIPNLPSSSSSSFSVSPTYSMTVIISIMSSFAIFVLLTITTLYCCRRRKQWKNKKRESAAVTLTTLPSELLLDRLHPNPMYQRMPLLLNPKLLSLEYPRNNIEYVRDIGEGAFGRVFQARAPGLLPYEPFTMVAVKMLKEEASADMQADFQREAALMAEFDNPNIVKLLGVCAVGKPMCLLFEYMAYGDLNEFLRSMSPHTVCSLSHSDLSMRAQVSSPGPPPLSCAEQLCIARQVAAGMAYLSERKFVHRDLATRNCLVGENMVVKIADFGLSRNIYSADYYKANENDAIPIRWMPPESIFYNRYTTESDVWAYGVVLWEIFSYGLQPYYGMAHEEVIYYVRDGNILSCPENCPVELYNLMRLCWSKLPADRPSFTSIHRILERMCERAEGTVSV
Tyrosine-protein kinase receptor UFO (Homo sapiens), sequence (P30530 whole entry): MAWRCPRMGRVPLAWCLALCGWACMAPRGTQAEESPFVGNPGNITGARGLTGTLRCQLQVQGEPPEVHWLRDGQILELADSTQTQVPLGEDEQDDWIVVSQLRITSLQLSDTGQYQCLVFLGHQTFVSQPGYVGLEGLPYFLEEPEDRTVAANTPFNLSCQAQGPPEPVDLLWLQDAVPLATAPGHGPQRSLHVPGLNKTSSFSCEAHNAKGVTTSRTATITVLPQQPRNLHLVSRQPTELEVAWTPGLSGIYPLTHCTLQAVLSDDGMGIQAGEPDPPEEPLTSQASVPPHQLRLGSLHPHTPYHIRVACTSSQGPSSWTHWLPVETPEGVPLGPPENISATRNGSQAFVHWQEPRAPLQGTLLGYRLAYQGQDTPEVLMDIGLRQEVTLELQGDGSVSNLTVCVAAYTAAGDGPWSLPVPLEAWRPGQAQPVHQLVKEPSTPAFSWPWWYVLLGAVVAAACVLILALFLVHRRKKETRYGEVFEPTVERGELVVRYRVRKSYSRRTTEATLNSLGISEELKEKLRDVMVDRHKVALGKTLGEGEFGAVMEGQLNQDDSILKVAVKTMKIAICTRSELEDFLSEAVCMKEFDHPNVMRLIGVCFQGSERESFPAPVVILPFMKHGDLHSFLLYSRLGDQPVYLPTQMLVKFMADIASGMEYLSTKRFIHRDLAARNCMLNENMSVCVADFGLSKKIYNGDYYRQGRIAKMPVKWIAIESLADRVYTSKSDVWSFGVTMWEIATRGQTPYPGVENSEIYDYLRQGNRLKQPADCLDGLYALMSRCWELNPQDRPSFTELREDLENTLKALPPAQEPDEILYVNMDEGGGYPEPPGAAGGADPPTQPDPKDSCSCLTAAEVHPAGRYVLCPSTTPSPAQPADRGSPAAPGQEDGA
Angiopoietin-1 receptor (Homo sapiens), sequence (Q02763 whole entry): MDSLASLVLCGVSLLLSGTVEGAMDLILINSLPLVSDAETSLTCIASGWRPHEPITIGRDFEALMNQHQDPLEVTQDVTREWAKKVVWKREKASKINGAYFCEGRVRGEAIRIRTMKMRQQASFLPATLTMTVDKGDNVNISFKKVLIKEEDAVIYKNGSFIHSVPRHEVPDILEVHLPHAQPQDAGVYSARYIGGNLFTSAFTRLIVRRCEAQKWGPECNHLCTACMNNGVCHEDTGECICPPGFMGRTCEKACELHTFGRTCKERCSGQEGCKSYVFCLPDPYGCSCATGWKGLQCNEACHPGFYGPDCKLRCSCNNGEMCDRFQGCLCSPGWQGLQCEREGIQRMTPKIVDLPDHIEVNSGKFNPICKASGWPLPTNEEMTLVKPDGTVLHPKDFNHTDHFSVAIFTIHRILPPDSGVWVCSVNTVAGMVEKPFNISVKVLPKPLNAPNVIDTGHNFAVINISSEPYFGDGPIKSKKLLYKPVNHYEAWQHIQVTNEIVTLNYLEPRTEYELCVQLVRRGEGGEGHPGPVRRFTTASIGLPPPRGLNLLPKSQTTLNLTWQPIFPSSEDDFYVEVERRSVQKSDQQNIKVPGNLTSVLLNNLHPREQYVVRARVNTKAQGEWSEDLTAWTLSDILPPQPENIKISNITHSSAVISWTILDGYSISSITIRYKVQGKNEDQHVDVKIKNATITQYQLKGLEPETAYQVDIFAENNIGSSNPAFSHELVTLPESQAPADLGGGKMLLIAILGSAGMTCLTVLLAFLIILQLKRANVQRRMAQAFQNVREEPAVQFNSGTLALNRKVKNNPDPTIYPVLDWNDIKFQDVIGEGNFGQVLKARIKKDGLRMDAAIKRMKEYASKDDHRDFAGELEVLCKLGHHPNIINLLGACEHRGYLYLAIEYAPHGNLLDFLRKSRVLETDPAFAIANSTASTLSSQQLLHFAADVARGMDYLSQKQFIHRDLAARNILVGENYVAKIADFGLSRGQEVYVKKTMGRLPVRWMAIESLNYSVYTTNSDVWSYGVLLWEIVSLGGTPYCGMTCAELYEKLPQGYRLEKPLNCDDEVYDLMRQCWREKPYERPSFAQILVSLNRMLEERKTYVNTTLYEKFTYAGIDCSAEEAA
High affinity nerve growth factor receptor (Homo sapiens), sequence (P04629 33-796 limits assumed): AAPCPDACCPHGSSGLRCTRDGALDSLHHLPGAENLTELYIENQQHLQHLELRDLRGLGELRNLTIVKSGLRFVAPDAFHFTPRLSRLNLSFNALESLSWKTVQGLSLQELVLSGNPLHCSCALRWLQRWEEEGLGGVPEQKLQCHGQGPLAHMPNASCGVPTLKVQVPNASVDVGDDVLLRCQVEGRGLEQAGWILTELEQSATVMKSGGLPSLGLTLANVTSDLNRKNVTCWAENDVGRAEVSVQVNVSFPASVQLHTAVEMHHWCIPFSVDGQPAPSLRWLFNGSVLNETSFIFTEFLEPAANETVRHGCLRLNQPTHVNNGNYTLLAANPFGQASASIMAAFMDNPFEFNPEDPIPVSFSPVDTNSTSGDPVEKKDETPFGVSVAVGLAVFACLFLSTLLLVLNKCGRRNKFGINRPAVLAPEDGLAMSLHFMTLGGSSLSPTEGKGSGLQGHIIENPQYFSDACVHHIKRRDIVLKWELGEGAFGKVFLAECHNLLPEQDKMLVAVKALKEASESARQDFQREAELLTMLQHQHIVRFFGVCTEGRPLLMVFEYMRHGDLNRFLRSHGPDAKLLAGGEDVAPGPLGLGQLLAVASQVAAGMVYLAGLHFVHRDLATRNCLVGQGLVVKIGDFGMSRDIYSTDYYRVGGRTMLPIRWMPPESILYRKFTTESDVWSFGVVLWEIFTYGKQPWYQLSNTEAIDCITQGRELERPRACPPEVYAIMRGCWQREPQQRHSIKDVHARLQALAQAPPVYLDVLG
Serine/threonine-protein kinase Chk1 (Homo sapiens), sequence (O14757 whole entry): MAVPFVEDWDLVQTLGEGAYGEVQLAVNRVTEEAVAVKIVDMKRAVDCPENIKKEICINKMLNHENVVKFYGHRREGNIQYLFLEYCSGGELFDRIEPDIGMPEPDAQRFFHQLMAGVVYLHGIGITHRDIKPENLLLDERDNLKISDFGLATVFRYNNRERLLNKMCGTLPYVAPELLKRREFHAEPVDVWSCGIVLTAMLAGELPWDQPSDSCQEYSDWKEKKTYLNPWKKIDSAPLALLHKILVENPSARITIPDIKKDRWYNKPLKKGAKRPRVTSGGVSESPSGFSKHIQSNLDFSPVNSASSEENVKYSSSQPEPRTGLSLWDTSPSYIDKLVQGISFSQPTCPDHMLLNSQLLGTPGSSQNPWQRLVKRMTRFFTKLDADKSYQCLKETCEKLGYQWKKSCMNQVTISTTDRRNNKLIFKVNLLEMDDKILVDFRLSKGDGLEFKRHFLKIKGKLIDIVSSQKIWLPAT

GI50 (A549): 1.3 µM | GI50 (U-87 MG): 22.1 µM | GI50 (OVCAR-3): 0.97 µM | inhibition [1]: 95.3% | inhibition [2]: 92.1% | inhibition [3]: 88.2% | inhibition [4]: 20.5% | inhibition [5]: 37.2% | inhibition [6]: 84.1% | inhibition [7]: 69.1% | inhibition [8]: 3.6% | inhibition [9]: 25.3% | inhibition [10]: 66.6% | inhibition [11]: 9.8% | inhibition [12]: -2.5% | inhibition [13]: -4% | inhibition (Focal adhesion kinase 1): 96.4% | inhibition [14]: 80.6% | inhibition [15]: 62.2% | inhibition [16]: 40.1% | inhibition [17]: 92.2% | inhibition [18]: 65.4% | inhibition [19]: 92.2% | inhibition [20]: 90.5% | IC50 (Aurora kinase A): 0.003 µM | IC50 [21]: 0.0088 µM | GI50 (PANC-1): 0.43 µM | GI50 (HT-1080): 1.8 µM
SMILES: CC(=O)N1CCN(c2ccc(Nc3ncc(C(F)(F)F)c(N4Cc5cccc(N(C)S(C)(=O)=O)c5C4)n3)cc2)CC1
GI50 (IMR-32): 0.26 µM | GI50 (NOMO-1): 3.8 µM
